Assay results from PMC6008213 (Biochemistry, 2018).
Numbering of substitutions follows the chain as printed.

Legend:
human TG2 [1] = target: T1, human TG2 (Homo sapiens, UniProt P21980); assay: TG2 deamidation activity assay; type: biochemical; details: for kinh/Ki (bimolecular rate constant for TG2 oxidation): deamidation activity assay, 50 mM Tris, 1 mM EDTA, TG2 10 μM
T1 sequence (P21980 1-687): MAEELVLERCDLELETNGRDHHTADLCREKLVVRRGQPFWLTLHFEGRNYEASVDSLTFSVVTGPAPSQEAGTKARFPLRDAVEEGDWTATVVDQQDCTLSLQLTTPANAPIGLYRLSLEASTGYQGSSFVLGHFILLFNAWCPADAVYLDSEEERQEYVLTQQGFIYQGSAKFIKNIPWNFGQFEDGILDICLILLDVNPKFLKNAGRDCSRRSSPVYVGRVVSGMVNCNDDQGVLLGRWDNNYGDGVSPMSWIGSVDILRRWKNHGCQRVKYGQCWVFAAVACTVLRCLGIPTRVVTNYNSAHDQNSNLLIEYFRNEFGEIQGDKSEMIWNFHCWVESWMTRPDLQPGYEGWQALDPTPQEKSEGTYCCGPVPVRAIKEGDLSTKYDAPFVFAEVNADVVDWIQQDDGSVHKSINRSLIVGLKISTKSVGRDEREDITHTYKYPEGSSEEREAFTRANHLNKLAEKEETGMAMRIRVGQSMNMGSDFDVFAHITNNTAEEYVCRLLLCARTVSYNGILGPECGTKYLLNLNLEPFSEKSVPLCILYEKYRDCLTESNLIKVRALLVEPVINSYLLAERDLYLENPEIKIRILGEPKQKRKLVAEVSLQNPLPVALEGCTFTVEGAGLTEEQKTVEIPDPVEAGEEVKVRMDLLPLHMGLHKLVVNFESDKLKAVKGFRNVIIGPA
Summary of the method: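 Human TG2 was expressed in and purified from E. coli and held at 10 μM in 50 mM Tris, 1 mM EDTA, pH 7.6, 22 °C, with disulfide oxidant. Aliquots taken at 2.5–120 min were diluted 10-fold into assay buffer. Deamidation activity was read relative to oxidant-free enzyme, in three technical replicates. Single-exponential fits gave k′. kinh/Ki came from the slope of k′ versus [I0], and Ki from fitting k′ versus [I0].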

human TG2 [2] = target: T1, human TG2; assay: TG2 transamidation activity assay; type: biochemical
Summary of the method: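 Transamidation was measured with TG2 immobilized on fibronectin, in 50 mM Tris, 1 mM EDTA, pH 7.6, 22 °C. After timed exposure to oxidant, activity was read relative to untreated enzyme. Single-exponential fits gave k′. Ki and kinh/Ki came from the dependence of k′ on inhibitor concentration.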

[3] = target: T2, C230S mutant of human TG2 (Homo sapiens, UniProt P21980, C230S); assay: Deamidation activity of the C230S mutant of TG2 after cystamine treatment; type: biochemical; details: 10-fold molar excess of cystamine, 30 min; pH 7.6, 22 °C
T2 sequence (P21980 1-687 C230S): T1 sequence (P21980 1-687) with C230S

TG2 = details: reported value; cited from earlier work

Ki (human TG2 [1]) | inactivation of WT TG2 (deamidation activity) (human TG2 [1]; 10-fold molar excess of cystamine, 30 min, pH 7.6, 22 °C) | kinh/Ki (bimolecular rate constant for TG2 oxidation) (human TG2 [1]; pH 7.6, 22 °C) | Ki (human TG2 [2]) | kinh/Ki (bimolecular rate constant for TG2 oxidation) (human TG2 [2]; transamidation activity assay, 50 mM Tris, 1 mM EDTA, pH 7.6, 22 °C (disulfiram: TG2 50 nM, disulfiram 10 μM, 2.5% DMSO)) | retained deamidation activity of C230S mutant [3] | SMILES | kinh/Ki (TG2)
> 600 µM | completely inactivated | 20 M⁻¹ s⁻¹ | > 100 µM | 28.3 M⁻¹ s⁻¹ | > 85% | NCCSSCCN [cystamine] | –
– | – | 4.83 M⁻¹ s⁻¹ | – | – | – | N[C@@H](CSSC[C@H](N)C(=O)O)C(=O)O [cystine] | –
– | – | – | – | – | – | O=C(NC[C@@H]1CC(Br)=NO1)[C@@H]1CCCN1C(=O)OCc1cnc2ccccc2c1 [ERW1041E] | 267 M⁻¹ s⁻¹
